Experimental findings from ChEMBL document CHEMBL2146398, “Novel interleukin-5 inhibitors based on hydroxyethylaminomethyl-4H-chromen-4-one scaffold” (Bioorg Med Chem, 2012) are described below.

This assay addresses T1, Interleukin-5 (Mus musculus) (UniProt P04401).
T1 sequence (whole entry): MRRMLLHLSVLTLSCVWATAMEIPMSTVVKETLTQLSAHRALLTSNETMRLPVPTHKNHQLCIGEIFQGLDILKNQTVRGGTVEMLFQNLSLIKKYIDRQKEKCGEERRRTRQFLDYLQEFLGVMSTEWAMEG
Description: Inhibition of IL-5 in mouse Y16 cells at 30 uM after 48 hrs by WST1 assay. In kind it is cell-based. An outline of the steps: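 IL-5-dependent pro-B Y16 cells cultured 48 h with 3 units/mL mIL-5, with or without test sample. Proliferation read as cell metabolism by WST-1 reduction. […] Values are means of three independent experiments.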
With `O=c1c(CN(CCO)C2CCCCC2)coc2cccc(OCC3CCCCC3)c12`, the inhibition (commonly the drop in the measured response relative to a control, in per cent) amounted to 94.5%. The figure for `COc1ccc(CN(CCO)Cc2coc3cccc(OCC4CCCCC4)c3c2=O)cc1` is 94.1%. The figure for `O=c1c(CN(CCO)Cc2ccc(Cl)cc2)coc2cccc(OCC3CCCCC3)c12` is 93.4%. The figure for `CN(CCO)Cc1coc2cccc(OCC3CCCCC3)c2c1=O` is 56%; for `O=c1c(CN(CCO)Cc2ccc(O)cc2)coc2cccc(OCC3CCCCC3)c12` it is 93.7%. The molecule `O=c1c(CN(CCO)c2ccccc2)coc2cccc(OCC3CCCCC3)c12` yielded an inhibition of 94.4%. The value for `Cc1ccc(CN(CCO)Cc2coc3cccc(OCC4CCCCC4)c3c2=O)cc1` was 94.3%. The value for `CC(C)N(CCO)Cc1coc2cccc(OCC3CCCCC3)c2c1=O` was 90.2%; that for `CCCCN(CCO)Cc1coc2cccc(OCC3CCCCC3)c2c1=O` was 94%. The value for `O=c1c(CN(CCO)CC2CCCCC2)coc2cccc(OCC3CCCCC3)c12` was 94.7%; that for `O=c1c(CN(CCO)Cc2ccccc2)coc2cccc(OCC3CCCCC3)c12` was 94.8%; that for `CCCN(CCO)Cc1coc2cccc(OCC3CCCCC3)c2c1=O` was 93.7%. Regarding `O=c1c(CN(CCO)Cc2ccncc2)coc2cccc(OCC3CCCCC3)c12`, the inhibition came to 94%.

The molecule `CCN(CCO)Cc1coc2cccc(OCC3CCCCC3)c2c1=O` came in with an inhibition of 79.2%.
